From ChEMBL document CHEMBL1255535, “7-O-Arylmethylgalangin as a novel scaffold for anti-HCV agents” (Bioorg Med Chem Lett, 2010)

Experiments:
[1] = Cytotoxicity against human Huh5-2 cells after 3 days by WST-1 assay; type: cell-based, Huh-5-2
Summary of the method: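 Huh-5-2 cells seeded at 5 × 10³/well in complete DMEM with G418; serial compound dilutions in DMEM without G418 added 24 h later; cells proliferated 3 days at 37 °C; cell number by WST-1. CC50 = concentration reducing cell proliferation by 50%.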

Hepatitis C virus = assay: Antiviral activity against HCV assessed as inhibition of viral replication by luciferase assay; type: functional, organism-based, Hepacivirus hominis
Summary of the method: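 Huh-5-2 replicon cells (5 × 10³/well) seeded in complete DMEM with G418, 24 h at 37 °C (5% CO2), then medium refreshed with G418 and compounds added from DMSO stock; 4 days at 37 °C; luciferase activity read by Steady-Glo. EC50 = concentration inhibiting HCV RNA replication by 50%, averaged from triplicate determinations; IFN-α as positive control.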

[2] = Selectivity index, ratio of CC50 for human Huh5-2 cells to EC50 for HCV; set-up: species or system Huh-5-2
Summary of the method: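 Selectivity index computed as CC50 (Huh-5-2 proliferation, WST-1, 3 days) divided by EC50 (replicon luciferase, 4 days), both from the same Huh-5-2 cell line.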

Row | Structure (SMILES) | CC50 at 72 h [1] [µM] | EC50 (Hepatitis C virus) [µM] | Selectivity Index [2]
1 | COc1cccc(COc2cc(O)c3c(=O)c(O)c(-c4ccccc4)oc3c2)c1 | > 100 | 15 | –
2 | Cc1ccccc1COc1cc(O)c2c(=O)c(O)c(-c3ccccc3)oc2c1 | 17 | 7 | 2.4
3 | COc1ccccc1COc1cc(O)c2c(=O)c(O)c(-c3ccccc3)oc2c1 | > 100 | 53 | –
4 | O=c1c(O)c(-c2ccccc2)oc2cc(OCc3ccc(Cl)cc3)cc(O)c12 | > 100 | 8 | –
5 | N#Cc1ccc(COc2cc(O)c3c(=O)c(O)c(-c4ccccc4)oc3c2)cc1 | 94 | 19 | 4.9
6 | Cc1cccc(COc2cc(O)c3c(=O)c(O)c(-c4ccccc4)oc3c2)c1 | 35 | 27 | 1.3
7 | N#Cc1ccccc1COc1cc(O)c2c(=O)c(O)c(-c3ccccc3)oc2c1 | 22 | 39 | 0.6
8 | O=c1c(O)c(-c2ccccc2)oc2cc(OCc3cccc(Cl)c3)cc(O)c12 | > 100 | 22 | –
9 | O=c1c(O)c(-c2ccccc2)oc2cc(OCc3ccccc3Cl)cc(O)c12 | > 100 | 30 | –
10 | N#Cc1cccc(COc2cc(O)c3c(=O)c(O)c(-c4ccccc4)oc3c2)c1 | 72 | 3 | 24
11 | O=c1c(O)c(-c2ccccc2)oc2cc(OCc3ccccc3[N+](=O)[O-])cc(O)c12 | 32 | 25 | 1.3
12 | O=c1c(O)c(-c2ccc(C(F)(F)F)cc2)oc2cc(OCc3ccc(Cl)cc3)cc(O)c12 | 73 | 3 | 24.3
13 | O=C(O)/C(O)=C/C(=O)c1cccc(NCc2ccc(Cl)cc2)c1 | – | 0.82 | –
14 | O=c1c(O)c(-c2ccccc2)oc2cc(OCc3ccc([N+](=O)[O-])cc3)cc(O)c12 | 93 | 10 | 9.3
15 | N#Cc1ccc(-c2oc3cc(OCc4ccc(Cl)cc4)cc(O)c3c(=O)c2O)cc1 | 67 | 0.9 | 74.4
16 | O=c1c(O)c(-c2ccccc2)oc2cc(OCc3cccc(Br)c3)cc(O)c12 | > 100 | 37 | –
17 | O=c1c(O)c(-c2ccccc2)oc2cc(OCc3ccc(Br)cc3)cc(O)c12 | > 100 | 6 | –
18 | COc1ccc(-c2oc3cc(OCc4ccc(Cl)cc4)cc(O)c3c(=O)c2O)cc1 | 64 | 6 | 10.7
19 | O=c1c(O)c(-c2ccccc2)oc2cc(OCc3ccccc3Br)cc(O)c12 | > 100 | 10 | –
20 | Cc1ccc(COc2cc(O)c3c(=O)c(O)c(-c4ccccc4)oc3c2)cc1 | 88 | 6 | 14.7
21 | COc1ccc(COc2cc(O)c3c(=O)c(O)c(-c4ccccc4)oc3c2)cc1 | > 100 | 38 | –
22 | O=c1c(O)c(-c2ccccc2)oc2cc(OCc3cccc([N+](=O)[O-])c3)cc(O)c12 | 76 | 2 | 38
